Laboratory results from ChEMBL document CHEMBL1158748, “Microbial hydroxylation of bufalin by Cunninghamella blakesleana and Mucor spinosus” (J Nat Prod, 2005).

tested on: Bel-7402; experiment: Cytotoxicity against human Bel7402 cells after 72 hrs by MTT assay; format: functional, cell-based; conditions: Bel-7402, 72 h
How it was run: (§1)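 Cells kept in RPMI 1640 with 10% (v/v) FBS and plated in 96-well plates. Test compounds added at dilutions of 10^-3-10² µmol/L, then incubated 72 h at 37 °C under 5% CO₂. Survival read by MTT. IC50 taken as the concentration (µmol/L) giving 50% inhibition of cell growth.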

Compound	IC50
C[C@]12CC[C@H](O)C[C@H]1C[C@H](O)[C@@H]1[C@@H]2C[C@H](O)[C@]2(C)[C@@H](c3ccc(=O)oc3)CC[C@]12O	2900 nM
C[C@]12CC[C@H](O)C[C@H]1CC[C@@H]1[C@@H]2C[C@@H](O)[C@]2(C)[C@@H](c3ccc(=O)oc3)CC[C@]12O	26 nM
C[C@]12CC[C@H](O)C[C@H]1CC[C@@H]1[C@@H]2CC[C@]2(C)[C@@H](c3ccc(=O)oc3)CC[C@]12O [BUFALIN]	7 nM
C[C@]12CC[C@H](O)C[C@H]1CC[C@@H]1[C@@H]2C[C@H](O)[C@]2(C)[C@@H](c3ccc(=O)oc3)CC[C@]12O	410 nM

tested on: BGC-823; experiment: Cytotoxicity against human BGC823 cells after 72 hrs by MTT assay; format: functional, cell-based; conditions: BGC-823, 72 h; how it was run: as §1

Compound	IC50
C[C@]12CC[C@H](O)C[C@H]1C[C@H](O)[C@@H]1[C@@H]2C[C@H](O)[C@]2(C)[C@@H](c3ccc(=O)oc3)CC[C@]12O	5300 nM
C[C@]12CC[C@H](O)C[C@H]1CC[C@@H]1[C@@H]2C[C@@H](O)[C@]2(C)[C@@H](c3ccc(=O)oc3)CC[C@]12O	31 nM
C[C@]12CC[C@H](O)C[C@H]1CC[C@@H]1[C@@H]2CC[C@]2(C)[C@@H](c3ccc(=O)oc3)CC[C@]12O [BUFALIN]	45 nM
C[C@]12CC[C@H](O)C[C@H]1CC[C@@H]1[C@@H]2C[C@H](O)[C@]2(C)[C@@H](c3ccc(=O)oc3)CC[C@]12O	420 nM

tested on: HeLa; experiment: Cytotoxicity against human HeLa cells after 72 hrs by MTT assay; format: functional, cell-based; conditions: not given; how it was run: as §1

Compound	IC50
C[C@]12CC[C@H](O)C[C@@]1(O)C[C@H](O)[C@@H]1[C@@H]2CC[C@]2(C)[C@@H](c3ccc(=O)oc3)CC[C@]12O	22 nM
C[C@]12CC[C@H](O)C[C@H]1C[C@H](O)[C@@H]1[C@@H]2C[C@H](O)[C@]2(C)[C@@H](c3ccc(=O)oc3)CC[C@]12O	60 nM
C[C@]12CC[C@H](O)C[C@H]1CC[C@@H]1[C@@H]2C[C@@H](O)[C@]2(C)[C@@H](c3ccc(=O)oc3)CC[C@]12O	7.6 nM
C[C@]12CC[C@H](O)C[C@H]1CC[C@@H]1[C@@H]2CC[C@]2(C)[C@@H](c3ccc(=O)oc3)CC[C@]12O [BUFALIN]	28 nM
C[C@]12CC[C@H](O)C[C@H]1CC[C@@H]1[C@@H]2C[C@H](O)[C@]2(C)[C@@H](c3ccc(=O)oc3)CC[C@]12O	60 nM
